{"source": "ChEMBL document CHEMBL1926677", "about": "“Further structure-activity relationship studies on 8-substituted-3-[2-(diarylmethoxyethylidenyl)]-8-azabicyclo[3.2.1]octane derivatives at monoamine transporters” (Bioorg Med Chem, 2011)", "key": {"[1]": {"biological_target": "Sodium-dependent dopamine transporter (Rattus norvegicus, UniProt P23977)", "sequence (P23977 whole entry)": "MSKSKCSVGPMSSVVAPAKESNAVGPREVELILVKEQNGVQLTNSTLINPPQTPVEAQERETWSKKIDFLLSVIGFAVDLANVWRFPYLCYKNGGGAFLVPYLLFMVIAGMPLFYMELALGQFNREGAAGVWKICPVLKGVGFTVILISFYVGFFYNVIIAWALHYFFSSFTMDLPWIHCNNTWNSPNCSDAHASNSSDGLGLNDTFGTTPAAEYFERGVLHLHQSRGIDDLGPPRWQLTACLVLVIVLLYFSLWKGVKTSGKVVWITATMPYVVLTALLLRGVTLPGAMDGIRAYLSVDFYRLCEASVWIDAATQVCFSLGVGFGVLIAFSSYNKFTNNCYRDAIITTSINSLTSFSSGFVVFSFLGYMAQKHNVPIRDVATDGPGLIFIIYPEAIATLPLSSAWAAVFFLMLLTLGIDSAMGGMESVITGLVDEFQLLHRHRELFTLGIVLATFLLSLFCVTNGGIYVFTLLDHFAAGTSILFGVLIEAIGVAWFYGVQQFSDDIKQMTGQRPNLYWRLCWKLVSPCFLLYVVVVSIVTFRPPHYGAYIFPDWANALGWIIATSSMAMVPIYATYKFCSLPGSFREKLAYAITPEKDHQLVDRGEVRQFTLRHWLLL", "assay": "Displacement of [3H]WIN35428 from DAT in Sprague-Dawley rat brain homogenates after 1 hr by scintillation counting", "format": "tissue-based", "summary_of_the_method": "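Male Sprague-Dawley rats (200–250 g); caudate-putamen homogenised in ice-cold modified Krebs-HEPES buffer pH 7.4, washed by repeated 20,000 × g spins; fresh membranes ~0.3% w/v (150–300 µg protein). Nonspecific: 100 µM cocaine.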"}, "Transporter": {"biological_target": "Transporter (Rattus norvegicus, UniProt Q63380)", "sequence (Q63380 whole entry)": "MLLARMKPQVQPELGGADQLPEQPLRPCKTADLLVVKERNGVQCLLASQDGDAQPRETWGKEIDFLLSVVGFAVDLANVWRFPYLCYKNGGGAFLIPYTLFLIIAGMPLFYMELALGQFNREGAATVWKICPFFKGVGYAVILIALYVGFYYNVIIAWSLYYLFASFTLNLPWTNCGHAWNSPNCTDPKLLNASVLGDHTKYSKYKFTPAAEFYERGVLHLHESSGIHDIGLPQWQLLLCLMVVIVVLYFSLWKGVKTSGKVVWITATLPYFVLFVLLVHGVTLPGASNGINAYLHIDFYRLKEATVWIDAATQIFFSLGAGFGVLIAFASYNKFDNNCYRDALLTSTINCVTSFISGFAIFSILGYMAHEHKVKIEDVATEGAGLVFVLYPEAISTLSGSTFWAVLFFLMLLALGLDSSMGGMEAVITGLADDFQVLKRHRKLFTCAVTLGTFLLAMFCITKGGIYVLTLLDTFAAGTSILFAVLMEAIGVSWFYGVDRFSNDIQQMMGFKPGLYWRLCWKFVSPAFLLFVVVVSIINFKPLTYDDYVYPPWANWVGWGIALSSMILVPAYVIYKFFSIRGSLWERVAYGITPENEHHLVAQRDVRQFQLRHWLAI", "assay": "Displacement of [3H]nisoxetine from NET in Sprague-Dawley rat brain cortex membranes after 1 hr", "format": "cell membranes, Membrane", "summary_of_the_method": "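Rat frontal cortex membranes in 50 mM Tris, 120 mM NaCl, 5 mM KCl, pH 7.4, washed at 50,000 × g, 8 mg wet tissue/tube. 0.5 nM [3H]nisoxetine, 1 h on ice; GF/B filters presoaked in 0.05% PEI. Nonspecific: 1 µM desipramine. Compounds first screened at 1 µM for displacement.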"}, "Rattus norvegicus [2]": {"species_on_record": "Rattus norvegicus", "assay": "Selectivity ratio of Ki for NET in Sprague-Dawley rat brain cortex membranes to Ki for DAT in Sprague-Dawley rat brain homogenates", "format": "cell membranes", "conditions": "Membrane"}, "[3]": {"biological_target": "Sodium-dependent serotonin transporter (Rattus norvegicus, UniProt P31652)", "sequence (P31652 whole entry)": "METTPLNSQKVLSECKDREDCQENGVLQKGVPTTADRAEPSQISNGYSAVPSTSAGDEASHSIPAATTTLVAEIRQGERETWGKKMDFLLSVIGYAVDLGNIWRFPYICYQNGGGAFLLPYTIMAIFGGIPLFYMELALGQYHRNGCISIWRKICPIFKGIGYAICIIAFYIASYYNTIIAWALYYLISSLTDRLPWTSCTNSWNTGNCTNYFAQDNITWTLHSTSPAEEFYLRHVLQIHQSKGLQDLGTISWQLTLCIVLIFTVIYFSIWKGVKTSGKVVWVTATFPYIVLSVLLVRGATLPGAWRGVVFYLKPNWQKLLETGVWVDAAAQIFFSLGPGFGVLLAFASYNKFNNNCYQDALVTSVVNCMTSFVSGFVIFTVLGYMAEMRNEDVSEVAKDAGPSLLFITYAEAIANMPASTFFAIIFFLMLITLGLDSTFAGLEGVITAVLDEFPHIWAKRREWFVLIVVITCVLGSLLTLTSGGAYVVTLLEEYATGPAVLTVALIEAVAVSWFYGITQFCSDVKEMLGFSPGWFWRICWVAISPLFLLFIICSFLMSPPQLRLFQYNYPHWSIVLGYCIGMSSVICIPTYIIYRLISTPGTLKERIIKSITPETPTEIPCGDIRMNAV", "assay": "Displacement of [3H]citalopram from SERT in Sprague-Dawley rat brain homogenates after 60 mins by liquid scintillation counting", "format": "tissue-based", "summary_of_the_method": "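Midbrain from male Sprague-Dawley rats (200–225 g), frozen, homogenised in 50 mM Tris with 120 mM NaCl, 5 mM KCl (pH 7.4, 25 °C), washed at 20,000 × g. Nonspecific: 1 µM citalopram. GF/B filters in polyethylenimine, liquid scintillation counting.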"}, "Rattus norvegicus [4]": {"species_on_record": "Rattus norvegicus", "assay": "Selectivity ratio of Ki for SERT in Sprague-Dawley rat brain homogenates to Ki for DAT in Sprague-Dawley rat brain homogenates", "format": "tissue-based"}, "[5]": {"assay": "Selectivity ratio of DAT over SERT"}}}
{"smiles": "Cc1ccc(CN2[C@@H]3CC[C@H]2C/C(=C/COC(c2ccccc2)c2ccccc2)C3)cc1", "values": [{"measurement": "Ki", "setting": "[1]", "value": 13, "unit": "nM"}, {"measurement": "Ki", "setting": "Transporter", "value": 1770, "unit": "nM"}, {"measurement": "Ratio Ki", "setting": "Rattus norvegicus [2]", "value": 136}, {"measurement": "Ki", "setting": "[3]", "value": 746, "unit": "nM"}, {"measurement": "Ratio Ki", "setting": "Rattus norvegicus [4]", "value": 57}]}
{"smiles": "C=CCN1[C@@H]2CC[C@H]1C/C(=C/COC(c1ccccc1)c1ccccc1)C2", "values": [{"measurement": "Ki", "setting": "[1]", "value": 143, "unit": "nM"}]}
{"smiles": "C(/COC(c1ccccc1)c1ccccc1)=C1/C[C@H]2CC[C@@H](C1)N2CC1CC1", "values": [{"measurement": "Ki", "setting": "[1]", "value": 169, "unit": "nM"}]}
{"smiles": "Clc1ccc(CN2[C@@H]3CC[C@H]2C/C(=C/COC(c2ccccc2)c2ccccc2)C3)cc1", "values": [{"measurement": "Ki", "setting": "[1]", "value": 7.6, "unit": "nM"}, {"measurement": "Ki", "setting": "Transporter", "value": 2710, "unit": "nM"}, {"measurement": "Ratio Ki", "setting": "Rattus norvegicus [2]", "value": 554}, {"measurement": "Ki", "setting": "[3]", "value": 544, "unit": "nM"}, {"measurement": "Ratio Ki", "setting": "Rattus norvegicus [4]", "value": 72}]}
{"smiles": "Cc1ccc(CN2[C@@H]3CC[C@H]2C/C(=C/COC(c2ccc(F)cc2)c2ccc(F)cc2)C3)cc1", "values": [{"measurement": "Ki", "setting": "[1]", "value": 6.1, "unit": "nM"}, {"measurement": "Ki", "setting": "Transporter", "value": 2750, "unit": "nM"}, {"measurement": "Ratio Ki", "setting": "Rattus norvegicus [2]", "value": 450}, {"measurement": "Ki", "setting": "[3]", "value": 405, "unit": "nM"}, {"measurement": "Ratio Ki", "setting": "Rattus norvegicus [4]", "value": 68}]}
{"smiles": "CCCN1[C@@H]2CC[C@H]1C/C(=C/COC(c1ccccc1)c1ccccc1)C2", "values": [{"measurement": "Ki", "setting": "[1]", "value": 245, "unit": "nM"}]}
{"smiles": "Fc1ccc(C(OC/C=C2\\C[C@H]3CC[C@@H](C2)N3Cc2ccccc2)c2ccc(F)cc2)cc1", "values": [{"measurement": "Ki", "setting": "[3]", "value": 2220, "unit": "nM"}]}
{"smiles": "Fc1ccc(C(OC/C=C2\\C[C@H]3CC[C@@H](C2)N3CCCc2ccccc2)c2ccc(F)cc2)cc1", "values": [{"measurement": "Ratio", "setting": "[5]", "value": 300}]}
{"smiles": "Fc1ccc(C(OC/C=C2\\C[C@H]3CC[C@@H](C2)N3Cc2ccc(Cl)cc2)c2ccc(F)cc2)cc1", "values": [{"measurement": "Ki", "setting": "[1]", "value": 3.9, "unit": "nM"}, {"measurement": "Ki", "setting": "Transporter", "value": 5300, "unit": "nM"}, {"measurement": "Ratio Ki", "setting": "Rattus norvegicus [2]", "value": 1360}, {"measurement": "Ki", "setting": "[3]", "value": 656, "unit": "nM"}, {"measurement": "Ratio Ki", "setting": "Rattus norvegicus [4]", "value": 168}]}
{"smiles": "CN1[C@@H]2CC[C@H]1C/C(=C/COC(c1ccc(F)cc1)c1ccc(F)cc1)C2", "values": [{"measurement": "Ki", "setting": "[1]", "value": 19, "unit": "nM"}, {"measurement": "Ratio", "setting": "[5]", "value": 300}]}
{"smiles": "CN1[C@@H]2CC[C@H]1C/C(=C/COC(c1ccccc1)c1ccccc1)C2", "values": [{"measurement": "Ki", "setting": "[1]", "value": 130, "unit": "nM"}, {"measurement": "Ratio", "setting": "[5]", "value": 300}]}
{"smiles": "C#CCN1[C@@H]2CC[C@H]1C/C(=C/COC(c1ccccc1)c1ccccc1)C2", "values": [{"measurement": "Ki", "setting": "[1]", "value": 536, "unit": "nM"}]}
{"smiles": "CCCN1[C@@H]2CC[C@H]1C/C(=C/COC(c1ccc(F)cc1)c1ccc(F)cc1)C2", "values": [{"measurement": "Ki", "setting": "[1]", "value": 41, "unit": "nM"}, {"measurement": "Ki", "setting": "Transporter", "value": 2850, "unit": "nM"}, {"measurement": "Ratio Ki", "setting": "Rattus norvegicus [2]", "value": 69}, {"measurement": "Ki", "setting": "[3]", "value": 5460, "unit": "nM"}, {"measurement": "Ratio Ki", "setting": "Rattus norvegicus [4]", "value": 133}]}
{"smiles": "C(/COC(c1ccccc1)c1ccccc1)=C1/C[C@H]2CC[C@@H](C1)N2Cc1ccccc1", "values": [{"measurement": "Ki", "setting": "[1]", "value": 48, "unit": "nM"}, {"measurement": "Ratio", "setting": "[5]", "value": 300}, {"measurement": "Ki", "setting": "Transporter", "value": 1390, "unit": "nM"}, {"measurement": "Ratio Ki", "setting": "Rattus norvegicus [2]", "value": 29}, {"measurement": "Ki", "setting": "[3]", "value": 5420, "unit": "nM"}, {"measurement": "Ratio Ki", "setting": "Rattus norvegicus [4]", "value": 113}]}
{"smiles": "Fc1ccc(CN2[C@@H]3CC[C@H]2C/C(=C/COC(c2ccccc2)c2ccccc2)C3)cc1", "values": [{"measurement": "Ki", "setting": "[1]", "value": 7, "unit": "nM"}, {"measurement": "Ki", "setting": "Transporter", "value": 3340, "unit": "nM"}, {"measurement": "Ratio Ki", "setting": "Rattus norvegicus [2]", "value": 477}, {"measurement": "Ki", "setting": "[3]", "value": 4090, "unit": "nM"}, {"measurement": "Ratio Ki", "setting": "Rattus norvegicus [4]", "value": 585}]}
{"smiles": "C(/COC(c1ccccc1)c1ccccc1)=C1/C[C@H]2CC[C@@H](C1)N2CCCc1ccccc1", "values": [{"measurement": "Ratio", "setting": "[5]", "value": 300}]}
{"smiles": "CCN1[C@@H]2CC[C@H]1C/C(=C/COC(c1ccc(F)cc1)c1ccc(F)cc1)C2", "values": [{"measurement": "Ki", "setting": "[1]", "value": 40, "unit": "nM"}, {"measurement": "Ki", "setting": "Transporter", "value": 3580, "unit": "nM"}, {"measurement": "Ratio Ki", "setting": "Rattus norvegicus [2]", "value": 89}, {"measurement": "Ki", "setting": "[3]", "value": 5960, "unit": "nM"}, {"measurement": "Ratio Ki", "setting": "Rattus norvegicus [4]", "value": 149}]}
{"smiles": "Fc1ccc(CN2[C@@H]3CC[C@H]2C/C(=C/COC(c2ccc(F)cc2)c2ccc(F)cc2)C3)cc1", "values": [{"measurement": "Ki", "setting": "[1]", "value": 4.9, "unit": "nM"}, {"measurement": "Ki", "setting": "Transporter", "value": 3150, "unit": "nM"}, {"measurement": "Ratio Ki", "setting": "Rattus norvegicus [2]", "value": 643}, {"measurement": "Ki", "setting": "[3]", "value": 1140, "unit": "nM"}, {"measurement": "Ratio Ki", "setting": "Rattus norvegicus [4]", "value": 234}]}
{"smiles": "C=CCN1[C@@H]2CC[C@H]1C/C(=C/COC(c1ccc(F)cc1)c1ccc(F)cc1)C2", "values": [{"measurement": "Ki", "setting": "[1]", "value": 21, "unit": "nM"}, {"measurement": "Ki", "setting": "Transporter", "value": 3120, "unit": "nM"}, {"measurement": "Ratio Ki", "setting": "Rattus norvegicus [2]", "value": 149}, {"measurement": "Ki", "setting": "[3]", "value": 3460, "unit": "nM"}, {"measurement": "Ratio Ki", "setting": "Rattus norvegicus [4]", "value": 167}]}
{"smiles": "CCN1[C@@H]2CC[C@H]1C/C(=C/COC(c1ccccc1)c1ccccc1)C2", "values": [{"measurement": "Ki", "setting": "[1]", "value": 286, "unit": "nM"}]}
{"smiles": "Fc1ccc(C(OC/C=C2\\C[C@H]3CC[C@@H](C2)N3CC2CC2)c2ccc(F)cc2)cc1", "values": [{"measurement": "Ki", "setting": "[1]", "value": 4, "unit": "nM"}, {"measurement": "Ki", "setting": "Transporter", "value": 2500, "unit": "nM"}, {"measurement": "Ratio Ki", "setting": "Rattus norvegicus [2]", "value": 625}, {"measurement": "Ki", "setting": "[3]", "value": 4240, "unit": "nM"}, {"measurement": "Ratio Ki", "setting": "Rattus norvegicus [4]", "value": 1060}]}
